Source: PubChem BioAssay
KCNQ1 block – inhibitors of human KCNQ1 channel, primary screen, cell-based, thallium flux, high-throughput | 1.3% of 310,000 active | AID 2642, 2010 | CHO-K1 KCNQ1, FluxOR thallium flux fluorescence; active compounds read high | Potassium voltage-gated channel subfamily KQT member 1 (Homo sapiens), P51787 | B-score at 10 µM;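 active means compounds whose thallium flux B-score, printed positive for inhibition, exceeds three library SD while starting fluorescence stays within three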;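 further: channel opened by potassium depolarization with thallium stimulus after 20 min compound exposure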
KCNK9 block – KCNK9 potassium channel inhibitors, primary screen, HEK293 cells, thallium flux; Potassium channel subfamily K member 9 (Homo sapiens), Q9NPC2; B-score at 10 µM; FluxOR thallium flux fluorescence; active compounds read low; AID 488922, 2010; 1.2% of 310,000 active;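 active means ratio B-score over 3 SD below the library mean, with starting fluorescence within 5 SD of its mean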;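 further: negative B-score means less thallium flux so channel inhibition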
KCNK3 inh – human KCNK3 channel inhibitors, primary screen, CHO cells, FluxOR thallium flux, B-score; Potassium channel subfamily K member 3 (Homo sapiens), O14649; FluxOR fluorescence; active compounds read low; B-score at 10 µM; 0.84% of 340,000 active; AID 602410, 2012;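 active means B-score under library mean minus 4 SD, starting fluorescence ratio at most library mean plus 5 SD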;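 further: more negative B-score means stronger inhibition of thallium flux through KCNK3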
KCNQ1 act – potentiators or activators of KCNQ1 channel, primary screen, cell-based, thallium flux, high-throughput; Potassium voltage-gated channel subfamily KQT member 1 (Homo sapiens), P51787; CHO-K1 KCNQ1, thallium flux FluxOR fluorescence; active compounds read high; B-score at 10 µM; 0.35% of 310,000 active;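 active means fluorescence ratio B-score, a plate-corrected score, at least three library SD, with initial intensity B-score within 5 SD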
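Schedule – 37 °C overnight plating, 90-min dark dye load, 20-min compound pretreatment · System – stable KCNQ1 CHO-K1 line · Probe or stimulus – thallium- and potassium-containing depolarizing buffer · Measured by – kinetic FluxOR fluorescence, 10 s baseline plus 110 s post-stimulus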
Kir21 block – inhibitors of mouse Kir2.1 inward-rectifier potassium channel; HEK293-Kir2.1, FluxOR thallium flux fluorescence; active compounds read low; Inward rectifier potassium channel 2 (Mus musculus), P35561; B-score at 10 µM; 0.85% of 310,000 active;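 active means fluorescence ratio B-score at or below minus 3 SD of library scores, with starting-brightness B-score within 2 SD, cut at about -4.2 in these data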;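 further: channel flux triggered by added potassium and thallium sulfate stimulus; B-score of peak minus minimum fluorescence over baseline after thallium stimulus; more negative B-score means stronger Kir2.1 block with less thallium influx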
hERG protect – hERG rescue from dofetilide block, primary screen, cell-based, CHO-hERG, FluxOR thallium flux, dofetilide IC70; dofetilide IC70 present; 0.51% of 310,000 active; AID 1511, 2009; activation (rescue from dofetilide block), less the hit threshold, % at 10 µM; Voltage-gated inwardly rectifying potassium channel KCNH2 (Homo sapiens), Q12809;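 active means activation above the mean of controls blocked by dofetilide plus 5 SD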;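 further: thallium influx through hERG after potassium depolarization seen as dye fluorescence rise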
KCNQ1 block val – KCNQ1 potassium channel inhibitors, confirmation, cell-based, Tl flux, duplicate | shares compounds with KCNQ1 block | KCNQ1 cell line, FluxOR thallium flux fluorescence | inhibition, % at 10 µM | 93% of 1,600 active;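 active means primary screen active, with duplicate mean exceeding buffer control mean plus 3 SD of buffer wells, cut at about 28% in these data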;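 further: 0% = buffer control ratio and 100% = XE991 inhibitor control ratio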
CHO Tl flux – thallium flux effects in parental CHO cells, counter-screen for KCNQ1 inhibitor project, cell-based, Tl flux; shares compounds with KCNQ1 block; parental CHO-K1, FluxOR thallium flux fluorescence ratio; active compounds read low; zero means no signal rise above baseline; fluorescence ratio (Tl flux) at 10 µM; 21% of 1,600 active; AID 588366, 2011;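 active means mean of duplicate thallium-flux fluorescence ratios in parental host cells more than 5 SD below the buffer control mean, cut at about 0.38 in these data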;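 further: ratio is peak minus minimum fluorescence divided by baseline fluorescence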
KCNQ1 ephys val – KCNQ1 channel inhibitors, confirmation, orthogonal assay, cell-based, automated electrophysiology. AID 624120, 2012. 20% of 490 active. KCNQ1-CHO cells, automated patch clamp current. shares compounds with KCNQ1 block. calls only at 10 µM;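 active means KCNQ1 current drop exceeding 3 SD of negative control wells, seen in both duplicate runs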;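 further: steady state current during a 2 s step from -80 to +40 mV; negative values mean current inhibition and positive values mean potentiation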
KCNQ2 spec – KCNQ2 channel inhibition, selectivity assay for KCNQ1 inhibitor project, cell-based. inhibition, % at 10 µM. 71% of 1,600 active. AID 651746, 2012. KCNQ2 cells, FluxOR thallium flux fluorescence. shares compounds with KCNQ1 block;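 active means mean percent inhibition of the KCNQ2 thallium signal more than 5 SD above the buffer-only control wells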;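 further: KCNQ2 expressed in CHO cells; 0% = buffer control wells and 100% = XE-991 inhibitor control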
KCNQ1 KCNE1 spec – KCNQ1/KCNE1 channel inhibition, selectivity assay for KCNQ1 inhibitor project, CHO-K1 cells, thallium flux, FluxOR; shares compounds with KCNQ1 block; FluxOR thallium flux fluorescence; inhibition, % at 10 µM; 77% of 1,600 active;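 active means mean percent inhibition of duplicate wells above the buffer-only control mean plus 3 SD of those controls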;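 further: 0% = buffer only wells and 100% = XE-991 inhibitor control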
Target sequence (P51787 whole entry, looked up): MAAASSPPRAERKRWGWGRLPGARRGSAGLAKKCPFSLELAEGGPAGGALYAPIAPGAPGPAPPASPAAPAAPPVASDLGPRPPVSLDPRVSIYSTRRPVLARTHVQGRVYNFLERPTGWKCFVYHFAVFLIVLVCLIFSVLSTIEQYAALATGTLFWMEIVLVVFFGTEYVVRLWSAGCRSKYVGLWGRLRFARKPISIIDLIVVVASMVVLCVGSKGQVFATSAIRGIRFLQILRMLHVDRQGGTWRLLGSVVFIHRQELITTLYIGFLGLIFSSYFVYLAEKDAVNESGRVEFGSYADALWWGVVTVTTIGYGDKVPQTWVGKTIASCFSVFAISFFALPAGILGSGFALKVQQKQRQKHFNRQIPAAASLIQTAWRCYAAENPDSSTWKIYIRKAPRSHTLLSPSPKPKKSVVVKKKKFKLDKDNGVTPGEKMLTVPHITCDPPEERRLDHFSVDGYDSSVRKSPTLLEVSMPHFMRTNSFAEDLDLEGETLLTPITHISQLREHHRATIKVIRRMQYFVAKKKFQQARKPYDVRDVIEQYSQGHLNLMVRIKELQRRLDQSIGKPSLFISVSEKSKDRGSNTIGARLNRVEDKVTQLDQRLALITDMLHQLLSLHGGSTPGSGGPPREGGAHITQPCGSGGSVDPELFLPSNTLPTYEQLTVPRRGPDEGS
Numbers without * were called inactive; i = inactive; . = not tested or not shown; + = active, no number. Only some compounds are listed: those with a hit (about 3.8% of all), similar ones and a draw of the others.

SMILES | KCNQ1 block | KCNK9 block | KCNK3 inh | KCNQ1 act | Kir21 block | hERG protect | KCNQ1 block val | CHO Tl flux | KCNQ2 spec | KCNQ1 KCNE1 spec | others
NNC(=O)c1csc(-c2ncc(C(F)(F)F)cc2Cl)n1 | i | i | i | i | -0.83 | -5 | . | . | . | .
COc1ccc(N=C2SC(CC(=O)Nc3cccc(Cl)c3)C(=O)N2Cc2ccco2)cc1 (stereo not given) | 12* | i | i | i | 0.61 | -10 | 92* | 0.43 | 93%* | 136%* | KCNQ1 ephys val=i
CC(Oc1cccc(Cl)c1)C(=O)Nc1ccccc1N1CCCCC1 (stereo not given) | 9* | -7.8* | i | i | 3.3 | -11 | 116* | 0.47 | 84%* | 138%* | KCNQ1 ephys val=i
Cc1ccc(O)c(-c2cc(C(F)(F)C(F)F)[nH]n2)c1 | 6* | i | i | i | 1.8 | -16 | 93* | 0.51 | 105%* | 129%* | KCNQ1 ephys val=+
Cc1cc(OCCn2ccnc2)ccc1C(C)C | 6* | i | i | i | -0.05 | -10 | 0 | 0.51 | 64%* | 42%*
CC[C@@H]1CC=C[C@H]2[C@H]1C(=O)N(Cc1ccccc1)[C@H]2c1ccoc1 | 9* | i | i | i | -3.6 | -29 | 78* | 0.38* | 104%* | 114%*
C=CCSc1nc2c(c(C3CC=CCC3)c1C#N)CCC2 (stereo not given) | 6* | -7.7* | i | i | -2.2 | -3 | 88* | 0.46 | 101%* | 143%* | KCNQ1 ephys val=i
Cc1ccccc1C(=O)N1CCC(C(=O)Nc2ccc(F)cc2)CC1 | i | i | i | i | -1.1 | -16 | . | . | . | .
COc1ccc(NC(=S)Nc2cccc(Cl)c2)cc1OC | 13* | i | i | i | -1.5 | -10 | 32* | 0.41 | i | i
N#C/C(=C/c1ccc(N2CCCC2)c([N+](=O)[O-])c1)c1nc2ccccc2[nH]1 | i | i | i | i | -2.2 | -19 | . | . | . | .
O=C(Nc1cccc(Cl)c1)Nc1ccnc(-c2cccnc2)n1 | 6* | i | i | i | -2.8 | -9 | 74* | 0.52 | i | i
O=C(Nc1nc2c(s1)COc1ccccc1-2)c1cccs1 | 7* | i | i | i | -0.36 | -16 | 44* | 0.52 | 102%* | 64%*
Cc1ccc(-c2nnc(Sc3nc4ccccc4o3)c3ccccc23)cc1 | i | i | i | i | 1.9 | -9 | . | . | . | .
O=c1c2c3c(sc2nc(NCCO)n1CCc1ccccc1)CCCCC3 | 6* | i | i | i | -0.02 | -14 | 67* | 0.45 | 92%* | 100%*
Cc1ccc(-c2csc(N3CCC(NS(=O)(=O)c4ccc5c(c4)OCCO5)CC3)n2)cc1 | 6* | i | i | i | -1.3 | -14 | 106* | 0.42 | 96%* | 100%* | KCNQ1 ephys val=i
COc1ccc(C(=O)C2CCCN(Cc3cccn3-c3ccccn3)C2)c(OC)c1 (stereo not given) | 6* | i | i | i | -2.4 | -10 | 0 | 0.49 | 60%* | i
O=C(Nc1cccc(Cl)c1)Nc1nccs1 | 7* | i | i | i | 1.7 | -6 | 70* | 0.54 | i | 42%*
Cc1ccc2c(C(=O)N3CCN(c4ccccc4)CC3)cc(-c3cccnc3)nc2c1C | 8* | i | i | i | 0.34 | -18 | 92* | 0.46 | i | 192%* | KCNQ1 ephys val=i
Cc1cc(=O)c(C(=O)O)c(C)n1-c1ccccc1 | . | . | i | . | . | . | . | . | . | .
Cc1ccc(OCc2cc(C(=O)N3CCC(Oc4cccnc4)CC3)no2)cc1C | 7* | i | i | i | 0.37 | -13 | 114* | 0.42 | 83%* | 52%* | KCNQ1 ephys val=i
COC(=O)C1(C(=O)OC)C(C(=O)c2ccccc2)C1c1ccccc1 (stereo not given) | . | . | i | . | . | . | . | . | . | .
CCN1C(=O)[C@H]2[C@H]3CN=C(SC)N3[C@@](Cc3ccccc3)(C(=O)OC)[C@H]2C1=O | . | . | i | . | . | . | . | . | . | .
CC(=O)c1ccc(NC(=S)NC(C)CCc2ccccc2)cc1 (stereo not given) | 7* | i | i | i | -0.12 | -10 | 38* | 0.5 | i | 41%*
Cc1cc(N2CCOCC2)nc(N2CCOCC2)n1 | i | i | i | i | 0.04 | -4 | . | . | . | .
Fc1ccc(F)c(NC(=S)NCCc2ccccc2)c1 | 7* | i | i | i | -0.82 | -5 | 53* | 0.56 | 81%* | 71%*
SMILES | KCNQ1 block | KCNK9 block | KCNK3 inh | KCNQ1 act | Kir21 block | hERG protect | KCNQ1 block val | CHO Tl flux | KCNQ2 spec | KCNQ1 KCNE1 spec | others
COC1C(O)C(O)C(O)C(O)C1O (stereo not given) | . | . | i | . | . | . | . | . | . | .
Cc1ccc(NC(=O)C2CCN(S(=O)(=O)c3ccc4c(c3)NC(=O)C(C)S4)CC2)cc1Cl (stereo not given) | 17* | i | i | i | 0.93 | -13 | 126* | 0.41 | 92%* | 107%* | KCNQ1 ephys val=i
C=CCn1c(SCC(=O)NC(C)(C)C)nnc1-c1ccccc1O | i | i | i | i | 0.26 | -9 | . | . | . | .
O=C(COC(=O)Cn1cc(C(F)(F)F)ccc1=O)Nc1ccc(Br)cc1F | . | . | i | . | . | . | . | . | . | .
Clc1ccc(-c2nnc(-c3ccco3)o2)cc1 | i | i | i | i | -2.7 | -5 | . | . | . | .
Cc1cc(C)cc(NC(=O)C2CCN(S(=O)(=O)c3ccc4c(c3)NC(=O)C(C)S4)CC2)c1 (stereo not given) | 7* | i | i | i | -0.81 | -11 | 116* | 0.5 | 98%* | 131%* | KCNQ1 ephys val=i
